Measured values collected from several papers.
Each line is one published result; the experiments were not run side by side.
Target: Cytochrome P450 3A4 (CYP3A4, Homo sapiens, UniProt P08684)

Structure (SMILES)	assay	test system	setting	measurement	result
C=CC(=O)Nc1cc(Nc2nccc(Nc3cc(Cl)c(F)cc3C(C)(C)O)n2)c(OC)cc1N1CC[C@@H](N(C)C)C1	enzyme activity, inhibitor	human, liver microsomes	10 µM	inhibition	24.3%
CC1(C)CCC2(CC1)N[C@@H](C(=O)N[C@@H]1CC[C@@H](C(N)=O)OC1)[C@H](c1ccnc(Cl)c1F)[C@]21C(=O)Nc2cc(Cl)ccc21	enzyme activity, inhibitor	human, liver microsomes	with preincubation, midazolam probe	kinact	0.00103 s⁻¹
COC(=O)C1CCN(C(=O)c2ccc(N(CCO)Cc3cnc4nc(N)nc(N)c4n3)cc2)CC1	enzyme activity, inhibitor, luciferase	–	10 µM	inhibition	-27.6%
CCc1cc(/C(C)=N/OCc2ccc(C3CCCCC3)c(C(F)(F)F)c2)ccc1CN1CC(C(=O)O)C1	enzyme activity, inhibitor	human, liver microsomes	200 µM, 20 min, testosterone probe	inhibition	72.7%
COC(=O)C1CCN(C(=O)Cc2ccc(NCc3cnc4nc(N)nc(N)c4n3)cc2)CC1	enzyme activity, inhibitor, luciferase	–	10 µM	inhibition	-1.83%
NCCCCCC(=O)NCc1cccnc1	thermal stability	–	–	ΔTm	-0.2 °C
COc1cc2c(c(OC)c1OC)-c1c(cc3c(c1OC)OCO3)[C@H](OC(=O)c1ccccc1)[C@@](C)(O)[C@@H](C)C2	enzyme activity, inhibitor	–	15 min, pH 7.4	IC50	25 µM
CC(C)(C)OC(=O)N[C@H](CSCCC(=O)NCc1cccnc1)Cc1c[nH]c2ccccc12	thermal stability	–	–	ΔTm	0.2 °C
CC(=O)c1cccc(OCc2cc(C(=O)N(C)[C@@H](C)c3ccccn3)no2)c1	enzyme activity, inhibitor	human, liver microsomes	–	IC50	27 µM
CCOC(=O)C1CCN(C(=O)c2ccc(N(CC)Cc3cnc4nc(N)nc(N)c4n3)cc2)CC1	enzyme activity, inhibitor, luciferase	–	10 µM	inhibition	-13.6%
O=C(N[C@H](Cc1c[nH]c2ccccc12)C(=O)Nc1ccncc1)c1ccc(-c2cc(F)ccc2F)cc1F	enzyme activity, inhibitor	human, liver microsomes	1 µM	inhibition	74%
CCN(Cc1cnc2nc(N)nc(N)c2n1)c1ccc(C(=O)N2CCC(C(=O)OC)CC2)cc1	enzyme activity, inhibitor, luciferase	–	10 µM	inhibition	-13.9%
CC(C)(C)OC(=O)N[C@H](CSCCC(=O)NCc1cccnc1)CC1CCCCC1	thermal stability	–	–	ΔTm	-2 °C
